Eight compounds from ChEMBL document CHEMBL1126562, “(1-Butyl-4-piperidinyl)methyl 8-amino-7-chloro-1,4-benzodioxane-5-carboxylate hydrochloride: a highly potent and selective 5-HT4 receptor antagonist derived from metoclopramide” (J Med Chem, 1993) can be followed below.

In data set [1] the target is 5-hydroxytryptamine receptor 4 (Cavia porcellus, UniProt O70528). The experiment in a line: Inhibition of 5-HT-evoked 5-HT4 receptor-mediated contractions in the guinea pig distal colon longitudinal muscle myenteric plexus (LMMP). It counts as functional.
5-hydroxytryptamine receptor 4, sequence (O70528 whole entry): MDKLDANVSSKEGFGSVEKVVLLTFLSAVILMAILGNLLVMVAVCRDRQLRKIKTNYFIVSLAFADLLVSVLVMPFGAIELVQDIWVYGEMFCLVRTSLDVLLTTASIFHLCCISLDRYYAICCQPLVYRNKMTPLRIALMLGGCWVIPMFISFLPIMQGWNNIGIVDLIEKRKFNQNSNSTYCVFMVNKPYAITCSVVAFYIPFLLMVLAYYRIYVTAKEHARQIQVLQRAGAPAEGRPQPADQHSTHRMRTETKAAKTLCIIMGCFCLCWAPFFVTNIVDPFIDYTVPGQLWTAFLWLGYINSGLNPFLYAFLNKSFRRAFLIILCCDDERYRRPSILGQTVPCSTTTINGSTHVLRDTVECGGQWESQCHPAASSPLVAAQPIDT
Data set [2] is described as follows: Acid dissociation constant was determined. Format: ADME.
Data set [3] deals with T1, 5-hydroxytryptamine receptor 1A (Mus musculus, UniProt Q64264).
T1 sequence (Q64264 whole entry): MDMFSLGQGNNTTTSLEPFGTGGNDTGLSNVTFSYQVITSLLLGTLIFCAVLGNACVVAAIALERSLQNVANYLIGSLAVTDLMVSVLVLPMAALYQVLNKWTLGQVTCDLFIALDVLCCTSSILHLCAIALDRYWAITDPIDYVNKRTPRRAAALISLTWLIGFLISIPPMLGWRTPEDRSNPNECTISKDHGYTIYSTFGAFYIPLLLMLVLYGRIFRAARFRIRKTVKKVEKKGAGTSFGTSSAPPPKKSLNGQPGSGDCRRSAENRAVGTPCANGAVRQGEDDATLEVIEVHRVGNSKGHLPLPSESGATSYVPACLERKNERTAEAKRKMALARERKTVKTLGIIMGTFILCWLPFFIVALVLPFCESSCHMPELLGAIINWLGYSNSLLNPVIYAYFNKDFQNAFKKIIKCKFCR
The experiment in a line: Tested against 5-hydroxytryptamine 1A receptor.

Data set [4] addresses 5-hydroxytryptamine receptor 2A (Homo sapiens, UniProt P28223). Description: Tested against 5-hydroxytryptamine 2A receptor.
For data set [5], the target named is Serotonin 3 (5-HT3) receptor. The experiment in a line: Tested against 5-hydroxytryptamine 3 receptor in experiment 2. It counts as protein-complex assay.
Data set [6] has as its target 5-hydroxytryptamine receptor 1E (Homo sapiens, UniProt P28566). Description: Tested for binding affinity towards cloned human 5-hydroxytryptamine 1E receptor using [3H]5-HT as radioligand. The procedure, abridged: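 Radioligand binding on the cloned human 5-HT1E receptor, labelled with [³H]-5-HT.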
Data set [7] deals with 5-hydroxytryptamine receptor 1D (Homo sapiens, UniProt P28221). The experiment in a line: Tested against 5-hydroxytryptamine 1D receptor.
5-hydroxytryptamine receptor 1D, sequence (P28221 whole entry): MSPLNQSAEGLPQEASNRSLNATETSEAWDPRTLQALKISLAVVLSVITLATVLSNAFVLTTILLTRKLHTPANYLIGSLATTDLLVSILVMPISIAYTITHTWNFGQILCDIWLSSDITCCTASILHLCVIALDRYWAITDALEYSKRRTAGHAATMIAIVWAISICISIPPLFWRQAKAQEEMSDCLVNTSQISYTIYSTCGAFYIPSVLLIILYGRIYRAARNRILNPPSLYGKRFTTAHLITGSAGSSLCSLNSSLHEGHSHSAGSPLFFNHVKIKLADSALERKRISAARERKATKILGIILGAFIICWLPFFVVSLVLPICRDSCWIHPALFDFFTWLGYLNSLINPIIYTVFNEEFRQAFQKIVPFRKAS
Data set [8] addresses T2, 5-hydroxytryptamine receptor 2C (Homo sapiens, UniProt P28335).
T2 sequence (P28335 whole entry): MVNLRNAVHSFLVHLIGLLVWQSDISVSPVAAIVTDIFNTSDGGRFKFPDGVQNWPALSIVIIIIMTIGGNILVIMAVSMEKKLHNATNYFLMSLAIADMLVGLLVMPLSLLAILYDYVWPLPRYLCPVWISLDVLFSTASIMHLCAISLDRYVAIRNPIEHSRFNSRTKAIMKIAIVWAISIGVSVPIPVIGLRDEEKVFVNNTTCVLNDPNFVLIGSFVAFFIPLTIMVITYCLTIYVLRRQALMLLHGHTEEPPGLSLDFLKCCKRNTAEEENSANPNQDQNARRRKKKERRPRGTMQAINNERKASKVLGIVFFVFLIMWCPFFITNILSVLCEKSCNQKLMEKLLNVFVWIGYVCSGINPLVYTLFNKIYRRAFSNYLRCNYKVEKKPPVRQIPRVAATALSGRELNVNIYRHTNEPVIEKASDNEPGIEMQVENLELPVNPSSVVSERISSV
Description: Tested agains t5-hydroxytryptamine 2C receptor in experiment 1.

The next data set has as its target D(3) dopamine receptor (Homo sapiens, UniProt P35462). Description: Tested against dopamine receptor D3 using cloned human receptor expressed in CHO cells radiolabeled with [125I]iodosulpiride. It counts as cell-based. The procedure, abridged: (§1)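 Competition binding on cloned human D2 or D3 receptors expressed in CHO cells, radiolabelled with [¹²⁵I]iodosulpride.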

In data set [9] the target is T3, Alpha-2A adrenergic receptor (Homo sapiens, UniProt P08913).
T3 sequence (P08913 whole entry): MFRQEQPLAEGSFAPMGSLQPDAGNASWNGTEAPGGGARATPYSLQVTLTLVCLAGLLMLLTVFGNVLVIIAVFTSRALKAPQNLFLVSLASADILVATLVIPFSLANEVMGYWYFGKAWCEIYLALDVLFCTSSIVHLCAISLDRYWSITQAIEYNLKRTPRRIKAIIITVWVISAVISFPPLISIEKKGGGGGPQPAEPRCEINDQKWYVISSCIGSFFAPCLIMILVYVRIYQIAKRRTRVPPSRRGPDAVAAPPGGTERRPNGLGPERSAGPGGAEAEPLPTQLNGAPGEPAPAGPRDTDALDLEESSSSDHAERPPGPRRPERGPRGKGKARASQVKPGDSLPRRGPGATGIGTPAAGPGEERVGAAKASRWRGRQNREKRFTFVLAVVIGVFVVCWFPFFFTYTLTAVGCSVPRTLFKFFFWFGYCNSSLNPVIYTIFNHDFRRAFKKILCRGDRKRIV
The experiment in a line: Tested against adrenergic alpha-2 receptor.

Data set [10] addresses Beta-1 adrenergic receptor (Homo sapiens, UniProt P08588). Description: Tested against Beta-1 adrenergic receptor.
The target of data set [11] is Beta-2 adrenergic receptor (Homo sapiens, UniProt P07550). The experiment in a line: Tested against Beta-2 adrenergic receptor.
Beta-2 adrenergic receptor, sequence (P07550 whole entry): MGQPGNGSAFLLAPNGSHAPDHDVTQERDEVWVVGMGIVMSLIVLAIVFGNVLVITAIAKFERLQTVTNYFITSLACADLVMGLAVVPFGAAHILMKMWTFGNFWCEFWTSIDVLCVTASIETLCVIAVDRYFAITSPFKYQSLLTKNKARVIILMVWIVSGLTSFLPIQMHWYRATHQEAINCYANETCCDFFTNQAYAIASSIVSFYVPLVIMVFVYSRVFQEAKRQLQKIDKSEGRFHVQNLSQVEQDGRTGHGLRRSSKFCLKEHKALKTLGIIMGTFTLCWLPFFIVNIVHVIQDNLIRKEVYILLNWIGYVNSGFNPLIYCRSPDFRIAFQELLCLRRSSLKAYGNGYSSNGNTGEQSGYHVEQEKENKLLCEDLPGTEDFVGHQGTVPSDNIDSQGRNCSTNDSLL
In data set [12] the target is T2, 5-hydroxytryptamine receptor 2C. The experiment in a line: Tested against 5-hydroxytryptamine 2C receptor in experiment 2.
Data set [13] deals with T4, Alpha-1D adrenergic receptor (Rattus norvegicus, UniProt P23944).
T4 sequence (P23944 whole entry): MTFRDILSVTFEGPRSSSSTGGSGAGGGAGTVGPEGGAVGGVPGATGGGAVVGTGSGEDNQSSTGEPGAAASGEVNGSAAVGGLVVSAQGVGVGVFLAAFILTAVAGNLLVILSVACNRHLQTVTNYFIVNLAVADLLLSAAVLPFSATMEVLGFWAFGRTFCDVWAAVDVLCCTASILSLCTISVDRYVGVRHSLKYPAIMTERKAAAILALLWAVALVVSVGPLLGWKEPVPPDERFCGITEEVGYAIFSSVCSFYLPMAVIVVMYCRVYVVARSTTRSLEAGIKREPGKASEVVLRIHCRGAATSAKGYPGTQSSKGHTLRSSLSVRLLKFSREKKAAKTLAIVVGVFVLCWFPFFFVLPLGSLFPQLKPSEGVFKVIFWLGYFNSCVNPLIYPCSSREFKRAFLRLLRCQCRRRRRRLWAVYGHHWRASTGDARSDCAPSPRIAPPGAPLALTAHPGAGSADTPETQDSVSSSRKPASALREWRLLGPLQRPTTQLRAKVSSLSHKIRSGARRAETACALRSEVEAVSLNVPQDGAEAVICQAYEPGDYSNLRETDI
Description: Tested against adrenergic alpha-1 receptor radiolabeled with [3H]7-methoxyprazosin. The gist of the method:
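α1-Adrenoceptor binding, radiolabelled with [³H]-7-methoxyprazosin.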

Data set [14] in a line: Concentration-dependent rightward shift of the 5-HT curve yielding an apparent pA2. It counts as ADME.
Data set [15] concerns the target Serotonin 3 (5-HT3) receptor. Description: Tested against 5-hydroxytryptamine 3 receptor in experiment 1. It counts as protein-complex assay.
A further data set deals with D(1A) dopamine receptor (Mus musculus, UniProt Q61616). Description: Tested against dopamine receptor D1.
D(1A) dopamine receptor, sequence (Q61616 whole entry): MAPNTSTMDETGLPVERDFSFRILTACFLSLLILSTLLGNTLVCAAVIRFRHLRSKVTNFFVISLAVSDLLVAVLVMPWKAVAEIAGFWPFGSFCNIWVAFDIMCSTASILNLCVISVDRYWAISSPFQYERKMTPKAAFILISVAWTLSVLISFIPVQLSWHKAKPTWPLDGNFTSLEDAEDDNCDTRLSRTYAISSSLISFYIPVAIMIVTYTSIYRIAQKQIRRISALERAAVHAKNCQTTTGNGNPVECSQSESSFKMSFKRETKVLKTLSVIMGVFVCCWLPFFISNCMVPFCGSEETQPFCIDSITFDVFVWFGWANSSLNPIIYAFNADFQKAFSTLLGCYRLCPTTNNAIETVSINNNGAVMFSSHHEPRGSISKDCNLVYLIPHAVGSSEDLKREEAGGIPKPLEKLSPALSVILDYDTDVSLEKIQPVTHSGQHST
The target of another data set is D(2) dopamine receptor (Homo sapiens, UniProt P14416). The experiment in a line: Tested against dopamine receptor D2 using cloned human receptor expressed in CHO cells radiolabeled with [125I]iodosulpiride. Format: cell-based. The gist of the method:
as §1

Data set [16] is described as follows: Partition coefficient (logP). Conditions: octanol/water. It counts as physicochemical.

5-hydroxytryptamine receptor 2A, sequence (P28223 whole entry): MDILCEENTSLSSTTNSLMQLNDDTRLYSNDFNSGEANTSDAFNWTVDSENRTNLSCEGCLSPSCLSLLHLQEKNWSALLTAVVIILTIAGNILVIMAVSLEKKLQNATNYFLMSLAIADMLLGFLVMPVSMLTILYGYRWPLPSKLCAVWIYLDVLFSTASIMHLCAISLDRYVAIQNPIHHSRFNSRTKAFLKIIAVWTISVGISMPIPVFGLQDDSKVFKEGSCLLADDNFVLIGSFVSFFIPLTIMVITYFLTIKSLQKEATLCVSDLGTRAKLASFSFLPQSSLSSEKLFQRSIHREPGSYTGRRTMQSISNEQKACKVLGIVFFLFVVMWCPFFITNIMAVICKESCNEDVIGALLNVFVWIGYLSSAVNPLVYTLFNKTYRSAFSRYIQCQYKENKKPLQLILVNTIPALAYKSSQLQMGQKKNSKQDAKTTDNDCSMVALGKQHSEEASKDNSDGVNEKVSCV
Beta-1 adrenergic receptor, sequence (P08588 whole entry): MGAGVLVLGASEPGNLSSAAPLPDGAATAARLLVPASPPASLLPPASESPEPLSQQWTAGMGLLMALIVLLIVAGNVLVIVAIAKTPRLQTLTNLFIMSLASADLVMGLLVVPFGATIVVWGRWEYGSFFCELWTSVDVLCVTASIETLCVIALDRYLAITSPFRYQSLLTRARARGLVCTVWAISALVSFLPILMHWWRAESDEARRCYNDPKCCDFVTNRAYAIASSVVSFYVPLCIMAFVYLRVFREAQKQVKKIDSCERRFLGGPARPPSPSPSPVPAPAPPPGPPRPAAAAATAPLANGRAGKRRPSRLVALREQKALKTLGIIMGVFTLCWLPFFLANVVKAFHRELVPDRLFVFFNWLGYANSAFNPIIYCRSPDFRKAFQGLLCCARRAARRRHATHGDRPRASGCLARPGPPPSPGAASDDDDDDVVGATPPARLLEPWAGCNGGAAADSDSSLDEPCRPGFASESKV
D(3) dopamine receptor, sequence (P35462 whole entry): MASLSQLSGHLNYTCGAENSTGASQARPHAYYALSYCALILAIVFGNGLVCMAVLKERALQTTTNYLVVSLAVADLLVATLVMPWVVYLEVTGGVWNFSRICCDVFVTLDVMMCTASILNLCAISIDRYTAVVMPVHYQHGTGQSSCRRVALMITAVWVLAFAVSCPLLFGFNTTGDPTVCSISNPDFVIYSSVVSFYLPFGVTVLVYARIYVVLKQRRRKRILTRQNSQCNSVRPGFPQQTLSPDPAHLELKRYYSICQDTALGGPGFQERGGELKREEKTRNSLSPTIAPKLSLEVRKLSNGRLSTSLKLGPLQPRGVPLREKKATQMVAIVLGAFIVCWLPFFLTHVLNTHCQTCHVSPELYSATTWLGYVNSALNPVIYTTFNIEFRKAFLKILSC
D(2) dopamine receptor, sequence (P14416 whole entry): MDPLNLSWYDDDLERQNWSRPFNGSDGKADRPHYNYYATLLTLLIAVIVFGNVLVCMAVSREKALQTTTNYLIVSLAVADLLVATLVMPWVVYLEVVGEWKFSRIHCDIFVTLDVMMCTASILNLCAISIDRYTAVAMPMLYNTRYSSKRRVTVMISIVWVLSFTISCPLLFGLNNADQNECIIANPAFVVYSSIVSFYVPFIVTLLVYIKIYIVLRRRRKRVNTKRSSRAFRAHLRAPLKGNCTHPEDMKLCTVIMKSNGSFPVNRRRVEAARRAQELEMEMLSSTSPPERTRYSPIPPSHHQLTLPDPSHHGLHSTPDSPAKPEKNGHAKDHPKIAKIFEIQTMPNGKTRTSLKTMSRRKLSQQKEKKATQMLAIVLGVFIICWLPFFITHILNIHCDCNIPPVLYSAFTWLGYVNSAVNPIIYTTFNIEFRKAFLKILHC
5-hydroxytryptamine receptor 1E, sequence (P28566 whole entry): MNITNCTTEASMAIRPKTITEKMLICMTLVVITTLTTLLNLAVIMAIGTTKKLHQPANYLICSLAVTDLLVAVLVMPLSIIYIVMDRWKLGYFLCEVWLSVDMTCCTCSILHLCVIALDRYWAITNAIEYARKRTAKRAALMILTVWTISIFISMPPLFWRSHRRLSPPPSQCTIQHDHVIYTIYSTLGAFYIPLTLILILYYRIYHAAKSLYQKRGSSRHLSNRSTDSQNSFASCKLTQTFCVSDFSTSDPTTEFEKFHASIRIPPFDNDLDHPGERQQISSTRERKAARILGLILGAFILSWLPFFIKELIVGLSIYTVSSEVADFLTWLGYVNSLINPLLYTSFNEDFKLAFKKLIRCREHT

Regarding `CCCCN1CCC(COC(=O)c2cccc3c2OCCO3)CC1`, the midpoint of inhibition in [1], the IC50, lay at 0.00631 µM.

As to `CCCCN1CCC(COC(=O)c2cccc3c2OCCCO3)CC1`, the midpoint of inhibition in data set [1], the IC50, lay at 0.0501 µM.

Regarding `CCCCN1CCC(CNC(=O)c2cc(Cl)c(N)cc2OC)CC1`, inhibition in [1] was half-maximal at 0.01 µM (IC50).

On to `CCCCN1CCC(COC(=O)c2cccc3c2OCO3)CC1`, for which half-maximal inhibition in data set [1] (IC50) required 0.0631 µM.

For the compound `CCN(CC)CCOC(=O)c1cc(Cl)c(N)cc1OC`, half-maximal inhibition in [1] (IC50) was put at 0.251 µM.

In the case of `CCCCN1CCC(COC(=O)c2cc(Cl)c(N)cc2OC)CC1`, in [1], the midpoint of inhibition, the IC50, lay at 0.001 µM.

Take `CCCCN1CCC(COC(=O)c2cc(Cl)c(N)c3c2OCCO3)CC1`: in data set [2], the pKa (in general, the negative logarithm of the acid dissociation constant) turned out to be 10.4. Also, the Ki – broadly, a measure of affinity in units of concentration, obtained from inhibition or displacement – was > 1 µM in data set [3]; > 1 µM in data set [4]; > 10 µM in [6]; > 10 µM in data set [7]; 0.126 µM in [8]; > 1 µM at D(3) dopamine receptor. Moreover, the Ki is > 1 µM in data set [9]; > 1 µM in data set [10]; > 1 µM in data set [11]; 0.0794 µM in data set [12]; > 1 µM in data set [13]; > 1 µM on D(1A) dopamine receptor. Also, the Ki on D(2) dopamine receptor is > 10 µM. Also, the “Log Ki” value is -6.7 in data set [5] and -6.6 in data set [15]. Also, in data set [1], the IC50 (commonly the point on the concentration scale where inhibition reaches its midpoint) is 0.0001 µM. Further, the pA2 (as a rule, the negative logarithm of the molar antagonist concentration that doubles the agonist concentration needed for the same response) in data set [14] came out at 10.8. In addition, in data set [16], the logP – broadly, the decadic logarithm of the partition coefficient of the neutral form, usually between octanol and water – was determined as 4.86.

`CN1[C@@H]2CC[C@H]1C[C@@H](OC(=O)c1c[nH]c3ccccc13)C2` [TROPISETRON]: the IC50 in data set [1] was 3.16 µM.
